Data reported in ChEMBL document CHEMBL4251598, “Development of novel bis-pyrazole derivatives as antitumor agents with potent apoptosis induction effects and DNA damage” (Eur J Med Chem, 2018).
pIC50: −log10 of the molar value. Activity calls are given as the source filed them.

Tests used:
SMMC-7721 [1] = experiment: Induction of apoptosis in human SMMC7721 cells assessed as apoptotic cells at 0.2 uM after 72 hrs by FITC-Annexin-V/7AAD/propidium iodide staining based flow cytometry relative to control; type: functional
Summary of the method: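 SMMC-7721 cells cultured overnight, then treated in triplicate with 0.2, 0.8 or 3.2 μM, vehicle, or ADM (3.2 μM) for 72 h. Stained with annexin V and PI (methods section: APC-annexin V/7-AAD) for 15 min at room temperature. Mean ± SD of three independent experiments.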

SMMC-7721 [2] = experiment: Antiproliferative activity against human SMMC7721 cells assessed as inhibition of cell proliferation at 25 uM after 72 hrs by MTT assay relative to control; type: functional; details: SMMC-7721, 72 h
Summary of the method: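 Cells in DMEM with 10% FBS, plated at 10^4 cells/mL, adhered overnight. Treated at 25 μM for 72 h. MTT added for the last 4 h, formazan dissolved in DMSO, A570 read. Inhibition expressed as percent of untreated. Mean + SD from three separate measurements.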

Mus musculus [3] = experiment: Acute toxicity in ICR mouse assessed as effect on drinking behaviour at 200 mg/kg, ip measured up to 14 days post dose; type: organism-based; details: in vivo, 336 h
Summary of the method: (§1)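 Female ICR mice, 10 per group, single intraperitoneal injection at 488.3, 390.6, 312.5, 250 or 200 mg/kg, or vehicle control. Survival, eating, drinking, body weight and activity were monitored for up to 14 days after dosing. MTD was defined as the highest dose giving no drug-related moribund state or death, with temporary body-weight loss within 20%. LD50 was calculated from mortality.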

Mus musculus [4] = experiment: Toxicity in BALB/c mouse xenografted with human SMMC7721 cells assessed as effect on body weight at 15 to 30 mg/kg, ip measured after 19 days; type: organism-based; details: in vivo, 456 h
Summary of the method: (§2)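 Female BALB/c nude mice, 5-6 weeks old, inoculated subcutaneously with 10^6 SMMC-7721 cells. At 50-100 mm³ tumours, mice were randomized to ip compound (15 or 30 mg/kg), ADM (15 mg/kg) or vehicle, n = 6 per group. Caliper volume ½(L×W²) measured every 3 days to day 19, with body weight monitored. Tumours excised and weighed at the end.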

SMMC-7721 [5] = experiment: Antiproliferative activity against human SMMC7721 cells after 72 hrs by MTT assay; type: functional, cell-based; details: SMMC-7721, 72 h
Summary of the method: (§3)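 Cells in DMEM with 10% FBS, 10^4 cells/mL, adhered overnight at 37 °C, 5% CO2. Treated in triplicate with a range of concentrations for 72 h. MTT (5 mg/mL solution) added for the last 4 h, formazan dissolved in DMSO, absorbance read at 570 nm. IC50 calculated from percent inhibition. Mean ± SD of three independent experiments.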

[6] = Acute toxicity in ICR mouse assessed as survival at 488.3 mg/kg, ip measured on day 14; type: organism-based; details: in vivo; summary of the method: as §1
SMMC-7721 [7] = experiment: Induction of apoptosis in human SMMC7721 cells assessed as increase in cleaved PARP expression at 0.2 to 3.2 uM after 72 hrs by Western blot analysis relative to control; type: functional, cell-based
Summary of the method: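 Sub-confluent SMMC-7721 cells treated with vehicle, compound or ADM at indicated concentrations for 72 h. Lysed on ice in NP-40/deoxycholate/SDS buffer with PMSF and leupeptin. Up to 50 µg protein run on SDS-PAGE, transferred to PVDF and probed with specific antibodies; ECL detection. Bands quantified by densitometry relative to β-actin, mean ± SD of three experiments.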

HCT-116 [8] = experiment: Potency index, ratio of ADM IC50 to compound IC50 for human HCT116 cells; type: functional
SMMC-7721 [9] = experiment: Induction of DNA double stranded breaks in human SMMC7721 cells assessed as increase in H2AX phosphorylation at S139 after 72 hrs by Western blot analysis; type: functional, cell-based
Summary of the method: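 SMMC-7721 cells treated with vehicle, compound at 0.2, 0.8 or 3.2 μM, or ADM for 72 h. Lysates immunoblotted for H2AX pS139, p-p53 (Ser15), total p53 and β-actin, with ECL detection. Signals quantified by densitometry relative to β-actin, mean ± SD of three experiments.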

HCT-116 [10] = experiment: Antiproliferative activity against human HCT116 cells after 72 hrs by MTT assay; type: functional, cell-based; details: HCT-116, 72 h; summary of the method: as §3
SMMC-7721 [11] = experiment: Potency index, ratio of ADM IC50 to compound IC50 for human SMMC7721 cells; type: functional
SMMC-7721 [12] = experiment: Antitumor activity against human SMMC7721 cells xenografted in BALB/c mouse assessed as tumor growth inhibition at 15 mg/kg, ip measured after 19 days relative to control; type: functional; details: SMMC-7721, ip, 456 h, read-out: TGI; summary of the method: as §2
[13] = Acute toxicity in ICR mouse assessed as survival at 390.6 mg/kg, ip measured on day 14; type: organism-based; details: in vivo; summary of the method: as §1
Mus musculus [14] = experiment: Acute toxicity in ICR mouse assessed as mouse mortality level at 200 to 250 mg/kg, ip measured on day 4 post dose; type: organism-based; details: in vivo; summary of the method: as §1

COc1ccc(Oc2c(/C=N\OCc3c(Cl)c(-c4ccc(Cl)cc4)nn3C)c(C)nn2C)cc1
Activity (SMMC-7721 [1]): 29.6%
inhibition at 25 µM (SMMC-7721 [2]): 80%
Activity (Mus musculus [3]): Non-Toxic
Activity (Mus musculus [4]): Non-Toxic
pIC50 (SMMC-7721 [5]): 6.12
survival at 14 day [6]: 10%
Activity (SMMC-7721 [7]): Active
Ratio IC50 (HCT-116 [8]): 2 - 3
Activity (SMMC-7721 [9]): Dose-dependent effect
pIC50 (HCT-116 [10]): 5.90
Ratio IC50 (SMMC-7721 [11]): 2 - 3
inhibition in vivo at 15 mg/kg (SMMC-7721 [12]): 44%
survival at 14 day [13]: 40%
Activity (Mus musculus [14]): Non-Toxic
